# Experimental data taken from ChEMBL document CHEMBL1129458, “Indole inhibitors of human nonpancreatic secretory phospholipase A2. 3. Indole-3-glyoxamides” (J Med Chem, 1996).
# Experiments:
# Cavia porcellus [1] = species on record: Cavia porcellus; assay: Inhibition of Phospholipase A2 induced contraction of GP lung tissue; assay type: functional
# How it was run: (§1)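 Guinea pig lung pleural strips were contracted with either hnps-PLA2 or arachidonic acid, the latter serving as the control challenge for selectivity. Antagonism is given as KB.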
# Phospholipase A2 [2] = biological target: T1, Phospholipase A2 (Homo sapiens, UniProt P04054); assay: Compound was evaluated to inhibit human secretory pancreatic Phospholipase A2
# T1 sequence (P04054 whole entry): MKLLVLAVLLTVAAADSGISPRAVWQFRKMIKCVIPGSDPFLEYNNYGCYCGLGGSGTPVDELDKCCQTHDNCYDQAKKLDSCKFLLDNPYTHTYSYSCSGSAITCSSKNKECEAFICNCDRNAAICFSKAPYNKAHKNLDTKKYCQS
# [3] = biological target: T2, Phospholipase A2, membrane associated (Homo sapiens, UniProt P14555); assay: Inhibition of human nonpancreatic secretory Phospholipase A2 through chromogenic assay
# T2 sequence (P14555 whole entry): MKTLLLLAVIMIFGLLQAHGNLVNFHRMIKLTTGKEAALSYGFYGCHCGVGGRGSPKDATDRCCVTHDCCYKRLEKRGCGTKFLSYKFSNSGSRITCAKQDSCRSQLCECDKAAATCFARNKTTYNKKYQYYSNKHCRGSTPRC
# [4] = Mole fraction of the IC50 concentration of compound divided by the total lipid concentration (1230 uM) in a chromogenic assay; assay type: functional
# Cavia porcellus [5] = species on record: Cavia porcellus; assay: Inhibition Arachidonic acid(AA) induced contraction of GP lung tissue; assay type: functional; how it was run: as §1
# [6] = biological target: T2, Phospholipase A2, membrane associated; assay: Inhibition of human nonpancreatic secretory Phospholipase A2 through DOC/PC assay
# How it was run: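 hnps-PLA2 (10 ng per tube; 3 nM) was preincubated with test compound in DMSO in pH 8 Tris buffer with 0.2 M NaCl, 2 mM CaCl2 and fatty-acid-free BSA. The substrate was sonicated mixed micelles (final 3 mM deoxycholate/1 mM PC) with [14C]-palmitoyl-oleoyl-PC. Reactions ran 1 h at 40 °C and were stopped with Dole reagent. Released [14C]oleic acid was extracted with heptane/silica and counted. IC50 was calculated against diluent controls.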
# [7] = Mole fraction is the IC50 concentration divided by the total lipid concentration (4000 uM) in DOC/PC assay; assay type: functional
# How it was run: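 The value is a mole fraction: the DOC/PC assay IC50 (3 nM hnps-PLA2; 3 mM DOC/1 mM [14C]PC micelles; 1 h at 40 °C; released [14C]oleic acid counted) divided by the total lipid concentration of 4000 µM.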
# Phospholipase A2 [8] = biological target: T1, Phospholipase A2; assay: Compound was tested for inhibition of human secretory pancreatic Phospholipase A2
# [9] = biological target: T3, Phospholipase A2, major isoenzyme (Sus scrofa, UniProt P00592); assay: Compound was tested for inhibition of porcine secretory pancreatic PLA2
# T3 sequence (P00592 whole entry): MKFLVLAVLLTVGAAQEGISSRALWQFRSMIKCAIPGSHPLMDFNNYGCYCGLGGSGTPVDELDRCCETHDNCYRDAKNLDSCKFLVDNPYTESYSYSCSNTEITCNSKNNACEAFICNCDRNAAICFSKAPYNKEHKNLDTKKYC
# [10] = biological target: T3, Phospholipase A2, major isoenzyme; assay: Compound was tested for inhibition of porcine secretory pancreatic Phospholipase A2
# [11] = biological target: T2, Phospholipase A2, membrane associated; assay: Compound was evaluated to inhibit human nonpancreatic secretory Phospholipase A2 through chromogenic assay; assay type: functional
# How it was run: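 Chromogenic hnps-PLA₂ hydrolysis assay with 16 nM enzyme and 1.23 mM (1230 µM) total lipid substrate. IC₅₀ was determined, and the mole-fraction value is the IC₅₀ divided by the total lipid concentration.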
# Phospholipase A2 [12] = biological target: T1, Phospholipase A2; assay: Compound was tested for inhibition of human secreted pancreatic PLA2
# [13] = biological target: T3, Phospholipase A2, major isoenzyme; assay: Compound was tested for inhibition of porcine secreted pancreatic PLA2
# Phospholipase A2 [14] = biological target: T1, Phospholipase A2; assay: Compound was tested for inhibition of human secretory pancreatic PLA2
SMILES,KB (Cavia porcellus [1]) [µM],IC50 [3] [nM],Mole fraction [4],ED50 (Cavia porcellus [5]) [nM],IC50 [6] [nM],Mole fraction [7],also measured
Cc1c(C(=O)C(N)=O)c2c(CCC(=O)O)cccc2n1Cc1ccccc1,0.614,145,0.00012,–,–,–,IC50 (Phospholipase A2 [2]): > 100000 nM
Cc1c(C(=O)C(N)=O)c2c(OCC(=O)O)cccc2n1Cc1ccc(F)cc1,0.11,30,2.5e-05,>30000,74,1.9e-05,–
Cc1c(C(=O)C(N)=O)c2c(OCC(=O)O)cccc2n1Cc1ccc(-c2ccccc2)cc1,–,43,3.6e-05,–,150,3.8e-05,IC50 (Phospholipase A2 [8]): 1090 nM
NC(=O)C(=O)c1c(C2CC2)n(Cc2ccccc2-c2ccccc2)c2cccc(OCC(=O)O)c12,0.075,6,5e-06,>10000,23,5.8e-06,–
Cc1c(C(=O)C(N)=O)c2c(OCC(=O)O)cccc2n1Cc1cccc2ccccc12,0.128,9,7.3e-06,>30000,17,4.3e-06,IC50 (Phospholipase A2 [8]): 1200 nM
CCc1c(C(=O)C(N)=O)c2c(CC(=O)O)cc(C)cc2n1Cc1ccccc1,0.124,8,6.5e-06,3160,8,2e-06,–
CCc1c(C(=O)C(N)=O)c2c(OCC(=O)O)cccc2n1Cc1ccccc1 [VARESPLADIB],0.083,–,7.3e-06,>30000,–,1.8e-06,IC50 (Phospholipase A2 [8]): 228 nM; IC50 [9]: 48 nM
Cc1c(C(=O)C(N)=O)c2c(OCC(=O)O)cccc2n1Cc1ccccc1Cl,0.1,9,7.3e-06,>30000,25,6.3e-06,–
CCc1c(C(=O)C(N)=O)c2c(OCC(=O)O)cccc2n1Cc1ccccc1Cc1ccccc1,0.052,4,3.3e-06,–,4,1e-06,IC50 (Phospholipase A2 [8]): 62 nM
Cc1c(C(=O)C(N)=O)c2c(OCC(=O)O)cccc2n1Cc1cccc(-c2ccccc2)c1,–,9,7.3e-06,–,8,2e-06,IC50 (Phospholipase A2 [8]): 570 nM; IC50 [10]: 7 nM
CCc1c(C(=O)C(N)=O)c2c(NCC(=O)O)cccc2n1Cc1ccccc1,–,1000,0.00081,–,–,–,–
NC(=O)C(=O)c1c(C2CC2)n(Cc2ccccc2)c2cccc(OCC(=O)O)c12,–,28,2.3e-05,–,41,1e-05,–
C=CCc1ccc2c(c1OCC(=O)O)c(C(=O)C(N)=O)c(CC)n2Cc1ccccc1,–,1620,0.013,–,–,–,–
CCc1c(C(=O)C(N)=O)c2c(OCC(=O)O)cccc2n1Cc1ccccc1-c1ccccc1,0.057,6,5e-06,30000,6,1.5e-06,–
Cc1c(C(=O)C(N)=O)c2c(OCC(=O)O)cccc2n1Cc1ccccc1,0.14,11,8.9e-06,>10000,19,4.8e-06,IC50 (Phospholipase A2 [8]): 761 nM; IC50 [10]: 15 nM
CCc1c(C(=O)C(N)=O)c2c(OCC(=O)O)cccc2n1S(=O)(=O)c1ccccc1,0.316,–,2.3e-05,–,–,–,IC50 [11]: 28 nM
Cc1c(C(=O)C(N)=O)c2c(/C=C/C(=O)O)cccc2n1Cc1ccccc1,–,46000,0.036,–,–,–,IC50 (Phospholipase A2 [2]): > 100000 nM
CCc1c(C(=O)C(N)=O)c2c(OCC(=O)O)cccc2n1C(=O)c1ccccc1,0.34,81,6.6e-05,–,39,9.8e-06,–
COc1ccc2c(c1)c(C(=O)C(N)=O)c(C)n2Cc1ccccc1,–,2560,0.00012,–,–,–,–
Cc1c(C(=O)C(N)=O)c2c(O[C@@H](C)C(=O)O)cccc2n1Cc1ccccc1,–,188,0.00015,–,136,3.4e-05,–
CCc1c(C(=O)C(N)=O)c2c(OC(C)(C)C(=O)O)cccc2n1Cc1ccccc1,0.143,25,2.1e-05,>30000,29,7.3e-06,–
Cc1ccccc1Cn1c(C)c(C(=O)C(N)=O)c2c(OCC(=O)O)cccc21,0.154,15,1.3e-05,>30000,45,1.1e-05,–

SMILES,KB (Cavia porcellus [1]) [µM],IC50 [3] [nM],Mole fraction [4],ED50 (Cavia porcellus [5]) [nM],IC50 [6] [nM],Mole fraction [7],also measured
Cc1c(C(=O)C(N)=O)c2c(OCC(=O)O)cccc2n1Cc1ccccc1-c1ccccc1,0.068,6,5e-06,>10000,3,7.5e-07,IC50 (Phospholipase A2 [8]): 364 nM; IC50 [10]: 97 nM
CCCCCCCCn1c(C)c(C(=O)C(N)=O)c2c(OCC(=O)O)cccc21,0.061,8,6.5e-06,>30000,18,4.5e-06,IC50 (Phospholipase A2 [12]): 780 nM
Cc1c(C(=O)C(N)=O)c2c(OC(C)C(=O)O)cccc2n1Cc1ccccc1 (centres undefined),0.145,10,8.1e-06,>30000,–,2.3e-06,–
COc1cccc2c1c(CC(N)=O)c(C)n2Cc1ccccc1,–,1180,0.00012,–,–,–,–
CCc1c(C(=O)C(N)=O)c2c(OCC(N)=O)cccc2n1Cc1ccccc1,–,124,0.0001,–,–,–,–
CCCc1c(C(=O)C(N)=O)c2c(OCC(=O)O)cccc2n1Cc1ccccc1-c1ccccc1,–,–,6.7e-05,–,–,–,–
CCc1c(C(=O)C(N)=O)c2cc(OCCCC(=O)O)ccc2n1Cc1ccccc1,–,–,0.00017,–,–,–,–
CCc1c(C(=O)C(N)=O)c2c(N(CCC(=O)O)C(C)=O)cccc2n1Cc1ccccc1,–,> 100000,–,–,–,–,–
COc1cccc2c1c(C(=O)C(N)=O)c(C)n2Cc1ccccc1,–,551,0.00012,–,–,–,–
Cc1c(C(=O)C(N)=O)c2c(O[C@H](C)C(=O)O)cccc2n1Cc1ccccc1,–,11,8.9e-06,–,6,1.5e-06,–
CCc1c(C(=O)C(N)=O)c2c(N(CC(=O)O)C(C)=O)cccc2n1Cc1ccccc1,–,> 100000,–,–,–,–,–
NC(=O)C(=O)c1cn(Cc2ccccc2)c2cccc(OCC(=O)O)c12,–,96,8e-05,–,–,–,–
Cc1c(C(=O)C(N)=O)c2c(OCC(=O)O)cccc2n1Cc1c(Cl)cccc1Cl,0.077,–,5e-06,>30000,22,5.5e-06,–
CCc1c(C(=O)C(N)=O)c2c(OC(C)C(=O)O)cccc2n1Cc1ccccc1 (centres undefined),0.21,11,8.9e-06,3160,13,3.3e-06,–
NC(=O)C(=O)c1cn(Cc2ccccc2)c2ccc(OCCCC(=O)O)cc12,–,–,0.048,–,–,–,–
Cc1c(C(=O)C(N)=O)c2c(OCCCC(=O)O)cccc2n1Cc1ccccc1-c1ccccc1,–,243,0.0002,–,–,–,–
CCc1[nH]c2cccc(OCC(=O)O)c2c1C(=O)C(N)=O,3.41,1600,0.0013,–,–,–,–
CCc1c(C(=O)C(N)=O)c2c(OC(CCc3ccccc3)C(=O)O)cccc2n1Cc1ccccc1 (centres undefined),0.293,46,3.8e-05,>30000,26,6.5e-06,–
CCc1c(C(=O)C(N)=O)c2c(OCC(=O)O)cccc2n1Cc1cccc(Cl)c1,0.11,7,5.8e-06,5000,25,6.3e-06,IC50 [13]: 3 nM; IC50 (Phospholipase A2 [14]): 390 nM
CCc1c(C(=O)C(N)=O)c2c(O[C@@H](C)C(=O)O)cccc2n1Cc1ccccc1,–,141,0.00011,–,–,–,–
CCCc1ccc2c(c1OCC(=O)O)c(C(=O)C(N)=O)c(CC)n2Cc1ccccc1,–,2070,0.0017,–,–,–,–
CCc1c(C(=O)C(N)=O)c2c(SCC(=O)O)cccc2n1Cc1ccccc1,–,145,0.00012,–,210,5.3e-05,–
